ChEMBL document CHEMBL4680287, “Ibrexafungerp: An orally active β-1,3-glucan synthesis inhibitor” (Bioorg Med Chem Lett, 2021)
≈ marks a conversion by molar mass, not a printed value.

Assays:
[1] = Inhibition of beta-1,3-glucan synthase in Candida albicans MY1055 microsomal membrane assessed as inhibition of TCA-insoluble material formation using UDP-[3H]-glucose as substrate incubated for 2 hrs in presence of GTP by radioactivity-based assay; format: microsomes, Microsome
In short: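 GS IC50 measured using Candida albicans MY1055 microsomal membrane fragments as the enzyme source.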

[2] = system: Candida albicans; test: Antifungal activity against Candida albicans MY1055 assessed as fungal growth inhibition measured after 24 hrs by liquid microdilution method; format: functional
In short: (§1)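 Broth microdilution per CLSI protocols in RPMI medium. Read-out is the MIC, the lowest concentration completely inhibiting fungal growth. Run without serum and with added serum.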

[3] = system: Candida albicans; test: Antifungal activity against Candida albicans MY1055 assessed as fungal growth inhibition measured after 24 hrs in presence of 50% mouse serum by liquid microdilution method; format: functional; in short: as §1
[4] = system: Candida albicans; test: Antifungal activity against Candida albicans MY1055 infected in DBA/2 mouse model of disseminated candidiasis assessed as reduction in fungal burden in kidney by measuring log change in colony forming units at 12.5 mg/kg, po bid for 7 days by TOKA; format: functional; conditions: time 7 day
In short: (§2)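 Murine disseminated candidiasis model (TOKA) in mice challenged with C. albicans MY1055 at 2.44 x 10^4 CFU/mouse. Dosed PO, or IP where stated. Kidneys collected aseptically 7 days after challenge and CFUs/g counted. Change in log CFU/g is relative to sham-treated controls; significance by two-tailed t test. Clearance is the percentage of kidneys below the detection limit.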

[5] = system: Aspergillus fumigatus; test: Antifungal activity against Aspergillus fumigatus MF5668 assessed inhibition of fungal growth by measuring morphological changes measured after 24 hrs by microscopy; format: functional; conditions: read-out: MEC
In short: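 Microdilution per CLSI protocols in RPMI medium. Read-out is the minimum effective concentration (MEC). Run without serum and with 50% human serum.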

[6] = system: Candida albicans; test: Antifungal activity against Candida albicans MY1055 infected in DBA/2 mouse model of disseminated candidiasis assessed as reduction in fungal burden in kidney by measuring log change in colony forming units at 12.5 mg/kg, ip bid for 7 days by TOKA; format: functional; conditions: time 7 day; in short: as §2
[7] = Oral bioavailability in mouse; format: ADME, organism-based; conditions: in vivo
In short: (§3)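 Oral bioavailability calculated as oral AUC normalized to the IV dose, divided by the IV AUC.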

[8] = Dose normalized AUC in po dosed mouse; format: ADME, organism-based; conditions: in vivo
[9] = system: Candida albicans; test: Antifungal activity against Candida albicans MY1055 infected in DBA/2 mouse model of disseminated candidiasis assessed as reduction in fungal burden in kidney by measuring log change in colony forming units at 25 mg/kg, po bid for 7 days by TOKA; format: functional; conditions: time 7 day; in short: as §2
[10] = system: Candida albicans; test: Antifungal activity against Candida albicans MY1055 infected in DBA/2 mouse model of disseminated candidiasis assessed as reduction in fungal burden in kidney by measuring log change in colony forming units at 6.25 mg/kg, po bid for 7 days by TOKA; format: functional; conditions: time 7 day; in short: as §2
[11] = Clearance in mouse; format: ADME, organism-based; conditions: in vivo
[12] = system: Candida albicans; test: Antifungal activity against Candida albicans MY1055 infected in ip dosed DBA/2 mouse model of disseminated candidiasis assessed as reduction in fungal burden in kidney administered bid for 7 days by TOKA; format: functional; conditions: 168 h, time 7 day; in short: as §2
[13] = Clearance in rat; format: ADME; conditions: in vivo
[14] = Dose normalized AUC in po dosed rat; format: ADME, organism-based; conditions: in vivo
[15] = system: Aspergillus fumigatus; test: Antifungal activity against Aspergillus fumigatus MF5668 infected in DBA/2N mouse assessed as mean survival time at 6.25 mg/kg, ip bid administered for 7 days starting from 15 to 30 mins post infection and measured up to 21 days; format: functional; conditions: time 7 day
In short: (§4)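 DBA/2N mice were challenged IV with A. fumigatus MF5668 at 6.7 x 10^5 CFU/mouse, then dosed IP twice daily for 7 days. Survival was followed over a 21-day model, and mean survival time in days was recorded per dose group. A sham-treated control group was run alongside.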

[16] = system: Aspergillus fumigatus; test: Antifungal activity against Aspergillus fumigatus MF5668 infected in DBA/2N mouse assessed as mouse survival at 3.125 mg/kg, ip bid administered for 7 days starting from 15 to 30 mins post infection and measured up to 21 days relative to control; format: functional; conditions: 168 h, time 7 day
In short: (§5)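 DBA/2N mice were infected IV with A. fumigatus MF5668 (6.7 x 10^5 CFU/mouse) and treated IP bid for 7 days. Percent survival per dose group was scored at the end of the 21-day survival model and compared with the sham-treated control group.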

[17] = Half life in mouse; format: ADME, organism-based; conditions: in vivo
[18] = Oral bioavailability in rat; format: ADME, organism-based; conditions: in vivo; in short: as §3
[19] = system: Aspergillus fumigatus; test: Antifungal activity against Aspergillus fumigatus MF5668 infected in DBA/2N mouse assessed as mouse survival at 12.5 mg/kg, ip bid administered for 7 days starting from 15 to 30 mins post infection and measured up to 21 days relative to control; format: functional; conditions: 168 h, time 7 day; in short: as §5
[20] = system: Aspergillus fumigatus; test: Antifungal activity against Aspergillus fumigatus MF5668 infected in DBA/2N mouse assessed as mean survival time at 3.125 mg/kg, ip bid administered for 7 days starting from 15 to 30 mins post infection and measured up to 21 days; format: functional; conditions: time 7 day; in short: as §4
[21] = system: Aspergillus fumigatus; test: Antifungal activity against Aspergillus fumigatus MF5668 infected in DBA/2N mouse assessed as mean survival time at 12.5 mg/kg, ip bid administered for 7 days starting from 15 to 30 mins post infection and measured up to 21 days; format: functional; conditions: time 7 day; in short: as §4
[22] = system: Aspergillus fumigatus; test: Antifungal activity against Aspergillus fumigatus MF5668 infected in DBA/2N mouse assessed as mean survival time at 1.56 mg/kg, ip bid administered for 7 days starting from 15 to 30 mins post infection and measured up to 21 days; format: functional; conditions: time 7 day; in short: as §4
[23] = system: Aspergillus fumigatus; test: Antifungal activity against Aspergillus fumigatus MF5668 infected in DBA/2N mouse assessed as mouse survival at 1.56 mg/kg, ip bid administered for 7 days starting from 15 to 30 mins post infection and measured up to 21 days relative to control; format: functional; conditions: 168 h, time 7 day; in short: as §5
[24] = system: Aspergillus fumigatus; test: Antifungal activity against Aspergillus fumigatus MF5668 infected in ip dosed DBA/2N mouse assessed as 50% mouse survival administered bid administered for 7 days starting from 15 to 30 mins post infection and measured up to 21 days; conditions: 168 h
[25] = Half life in rat; format: ADME; conditions: in vivo
[26] = system: Aspergillus fumigatus; test: Antifungal activity against Aspergillus fumigatus MF5668 infected in DBA/2N mouse assessed as mouse survival at 6.25 mg/kg, ip bid administered for 7 days starting from 15 to 30 mins post infection and measured up to 21 days relative to control; format: functional; conditions: 168 h, time 7 day; in short: as §5
[27] = system: Aspergillus fumigatus; test: Antifungal activity against Aspergillus fumigatus MF5668 infected in ip dosed DBA/2N mouse assessed as 90% mouse survival administered bid administered for 7 days starting from 15 to 30 mins post infection and measured up to 21 days; format: functional; conditions: 168 h, time 7 day

Row | Structure (SMILES) | IC50 [1] [µg/mL] | MIC [2] [µg/mL] | MIC [3] [µg/mL] | Activity [4] [deltalog10CFU] | minimal effective concentration [5] [µg/mL] | bioavailability [7] [%] | AUC/dose [8] [µM·kg·h/mg] | Activity [9] [deltalog10CFU] | Activity [10] [deltalog10CFU] | further results
1 | CC(C)[C@@H](C)[C@@]1(C)CC[C@]2(C)[C@H]3CC[C@@H]4[C@@]5(COC[C@@]4(C)[C@@H](OCC(C)(C)N)[C@H](n4ncnc4-c4ccncc4)C5)C3=CC[C@@]2(C)[C@@H]1C(=O)O | 0.001 | 0.015 (≈ 0.0218 µM) | 0.5 | -1.1 | < 0.03 | – | – | – | – | Activity [6]: -4.2 deltalog10CFU
2 | CN[C@@](C)(CO[C@H]1[C@H](n2ncnc2-c2ccncc2)C[C@@]23COC[C@]1(C)[C@@H]2CC[C@H]1C3=CC[C@@]2(C)[C@H](C(=O)O)[C@@](C)([C@H](C)C(C)C)CC[C@]12C)C(C)C | 0.001 | 0.06 (≈ 0.0822 µM) | 0.5 | -3.1 | < 0.03 | 29 | 0.83 | -3.7 | -0.9 | –
3 | CC(C)[C@@H](C)[C@@]1(C)CC[C@]2(C)[C@H]3CC[C@@H]4[C@@]5(COC[C@@]4(C)[C@@H](OC[C@@]4(N)CCOCC4(C)C)[C@H](n4ncnc4-c4ccncc4)C5)C3=CC[C@@]2(C)[C@@H]1C(=O)O | 0.004 | 0.06 (≈ 0.0791 µM) | 1 | -2.2 | 0.004 | 25 | 0.35 | -3.2 | -0.9 | –
4 | CC(C)[C@@H](C)[C@@]1(C)CC[C@]2(C)[C@H]3CC[C@@H]4[C@@]5(COC[C@@]4(C)[C@@H](OC[C@](C)(N)C(C)C)[C@H](n4ncnc4-c4ccncc4F)C5)C3=CC[C@@]2(C)[C@@H]1C(=O)O | 0.001 | 0.015 (≈ 0.0204 µM) | 1 | -2.5 | 0.008 | 26 | 0.34 | -4.2 | -2.6 | –
5 | CC(C)[C@@H](C)[C@@]1(C)CC[C@]2(C)[C@H]3CC[C@@H]4[C@@]5(COC[C@@]4(C)[C@@H](OC[C@](C)(N)C4(C)CC4)[C@H](n4ncnc4-c4ccncc4)C5)C3=CC[C@@]2(C)[C@@H]1C(=O)O | 0.002 | < 0.03 | 0.5 | -2.6 | < 0.03 | 36 | 0.65 | -4.3 | -1.5 | –
6 | CC(C)[C@@H](C)[C@@]1(C)CC[C@]2(C)[C@H]3CC[C@@H]4[C@@]5(COC[C@@]4(C)[C@@H](OCC4(N)CCOCC4)[C@H](n4ncnc4-c4ccncc4)C5)C3=CC[C@@]2(C)[C@@H]1C(=O)O | 0.002 | < 0.03 | 0.25 | -3.1 | < 0.03 | 13 | 0.18 | -3.9 | -1.4 | clearance [11]: 18 mL/min/kg; ED99 [12]: 3.8 mg/kg; clearance [13]: 20 mL/min/kg; AUC/dose [14]: 0.34 µM·kg·h/mg; MST [15]: 12.5 days; survival at 3.125 mg/kg [16]: 10%; half-life [17]: 2.1 h; bioavailability [18]: 30%; survival at 12.5 mg/kg [19]: 60%; MST [20]: 7.3 days; MST [21]: 14.6 days; MST [22]: 4.1 days; survival at 1.56 mg/kg [23]: 0%; ED50 [24]: 11 mg/kg; half-life [25]: 1.9 h; survival at 6.25 mg/kg [26]: 40%; ED90 [27]: 26 mg/kg; Activity [6]: -4 deltalog10CFU
7 | CC(C)[C@@H](C)[C@@]1(C)CC[C@]2(C)[C@H]3CC[C@@H]4[C@@]5(COC[C@@]4(C)[C@@H](OC[C@](C)(N)C(C)C)[C@H](n4ncnc4-c4cccnc4)C5)C3=CC[C@@]2(C)[C@@H]1C(=O)O | 0.004 | 0.06 (≈ 0.0838 µM) | 1 | -2.9 | < 0.03 | 11 | 0.17 | -3.1 | -1.4 | –
8 | CN[C@@](C)(CO[C@H]1[C@H](n2ncnc2-c2cccnc2)C[C@@]23COC[C@]1(C)[C@@H]2CC[C@H]1C3=CC[C@@]2(C)[C@H](C(=O)O)[C@@](C)([C@H](C)C(C)C)CC[C@]12C)C(C)C | 0.005 | 0.25 (≈ 0.342 µM) | 1 | -2.4 | < 0.03 | 21 | 0.59 | -3 | -1.1 | –
9 | CC(C)[C@@H](C)[C@@]1(C)CC[C@]2(C)[C@H]3CC[C@@H]4[C@@]5(COC[C@@]4(C)[C@@H](OC[C@](C)(N)C(C)C)[C@H](n4ncnc4-c4ccccc4)C5)C3=CC[C@@]2(C)[C@@H]1C(=O)O | 0.003 | 0.25 (≈ 0.35 µM) | 4 | -1.7 | < 0.03 | 28 | 0.5 | -2.4 | -0.2 | –
